Reference: ChEMBL document CHEMBL5705905, “Pharmacological targeting of kinases MST1 and MST2 augments tissue repair and regeneration” (Sci Transl Med, 2016)
Activity calls are given as the source filed them. The rule behind the calls is not given here.

Experiments:
[1] = target: Serine/threonine-protein kinase RIO3 (Homo sapiens) (UniProt O14730); assay: Inhibition of RIOK3 (unknown origin) assessed as remaining activity at 1 uM by Kinome scan method relative to control
[2] = target: Serine/threonine-protein kinase OSR1 (Homo sapiens) (UniProt O95747); assay: Inhibition of OSR1 (unknown origin) assessed as remaining activity at 1 uM by Kinome scan method relative to control
[3] = target: Serine/threonine-protein kinase haspin (Homo sapiens) (UniProt Q8TF76); assay: Inhibition of HASPIN (unknown origin) assessed as remaining activity at 1 uM by Kinome scan method relative to control
Mus musculus [4] = assay: In vivo inhibition of MST1/2 in mouse assessed as YAP phosphorylation level at 1 mg/kg, ip administration and measured after between 1.5 to 6 hrs by immunoblot analysis; assay type: functional, organism-based; settings: time 1.5-6 hrs
Outline: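 Wild-type mice received 1 mg/kg intraperitoneally, with vehicle of 0.1% citric acid aqueous solution containing 20% Kolliphor HS 15. Livers were harvested over 0–12 h and lysates immunoblotted for p-MOB1 and p-YAP, normalized to control. Means ± SD, n = 3.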

[5] = target: Inhibitor of nuclear factor kappa-B kinase subunit beta (Homo sapiens) (UniProt O14920); assay: Inhibition of IKK-beta (unknown origin) assessed as remaining activity at 1 uM by Kinome scan method relative to control
Mus musculus [6] = assay: Protection against duct ligation-induced mouse assessed as low dead cells at 1 mg/kg, ip administration daily for 10 days by TUNEL staining; assay type: functional, organism-based; settings: Liver, time 10.0 day
[7] = target: Serine/threonine-protein kinase tousled-like 2 (Homo sapiens) (UniProt Q86UE8); assay: Inhibition of TLK2 (unknown origin) assessed as remaining activity at 1 uM by Kinome scan method relative to control
[8] = target: Tyrosine-protein kinase TXK (Homo sapiens) (UniProt P42681); assay: Inhibition of TXK (unknown origin) assessed as remaining activity at 1 uM by Kinome scan method relative to control
[9] = target: Calcium/calmodulin-dependent protein kinase type 1 (Homo sapiens) (UniProt Q14012); assay: Inhibition of CAMK1 (unknown origin) assessed as remaining activity at 1 uM by Kinome scan method relative to control
Outline: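 KINOMEscan active-site-dependent competition-binding panel of 468 kinases, compound at 1 μM from a DMSO stock. Result reported as ctrl% = (test signal − positive control signal)/(negative control signal − positive control signal) × 100. The negative control is DMSO (100%) and the positive control is a control compound (0%). Lower ctrl% means tighter binding.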

[10] = target: Tyrosine-protein kinase JAK2 (Homo sapiens) (UniProt O60674); assay: Inhibition of JAK2 JH1 domain (unknown origin) assessed as remaining activity at 1 uM by Kinome scan method relative to control
[11] = target: T1, Tyrosine-protein kinase JAK1 (Homo sapiens, UniProt P23458); assay: Inhibition of JAK1 JH1 domain (unknown origin) assessed as remaining activity at 1 uM by Kinome scan method relative to control
[12] = target: Dual specificity mitogen-activated protein kinase kinase 5 (Homo sapiens) (UniProt Q13163); assay: Inhibition of MEK5 (unknown origin) assessed as remaining activity at 1 uM by Kinome scan method relative to control
[13] = target: Mast/stem cell growth factor receptor Kit (Homo sapiens) (UniProt P10721); assay: Inhibition of KIT-autoinhibited (unknown origin) assessed as remaining activity at 1 uM by Kinome scan method relative to control
[14] = tested on: Receptor-type tyrosine-protein kinase FLT3 (Homo sapiens), P36888 [D835Y]; assay: Inhibition of FLT3 D835Y mutant (unknown origin) assessed as remaining activity at 1 uM by Kinome scan method relative to control
[15] = target: Tyrosine-protein kinase Fgr (Homo sapiens) (UniProt P09769); assay: Inhibition of FGR (unknown origin) assessed as remaining activity at 1 uM by Kinome scan method relative to control
[16] = target: Insulin-like growth factor 1 receptor (Homo sapiens) (UniProt P08069); assay: Inhibition of IGF1R (unknown origin) assessed as remaining activity at 1 uM by Kinome scan method relative to control
[17] = target: Serine/threonine-protein kinase N2 (Homo sapiens) (UniProt Q16513); assay: Inhibition of PKN2 (unknown origin) assessed as remaining activity at 1 uM by Kinome scan method relative to control
[18] = target: Calcium/calmodulin-dependent protein kinase kinase 1 (Homo sapiens) (UniProt Q8N5S9); assay: Inhibition of CAMKK1 (unknown origin) assessed as remaining activity at 1 uM by Kinome scan method relative to control
Outline: (§1)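 Active-site-dependent competition-binding profiling (KINOMEscan) at 1 μM against a 468-kinase panel; compound supplied from a 10 mM DMSO stock. Read-out is ctrl% = (test signal − positive control signal)/(negative control signal − positive control signal) × 100. DMSO is the negative control (100%) and a control compound the positive control (0%). Lower ctrl% means tighter binding.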

Mus musculus [19] = assay: Protection against APAP induced liver injury in mouse assessed as decrease in ALT level at 1 mg/kg, ip administered at 2.5 hrs; assay type: functional, organism-based; settings: Serum
[20] = target: Serine/threonine-protein kinase PAK 3 (Homo sapiens) (UniProt O75914); assay: Inhibition of PAK3 (unknown origin) assessed as remaining activity at 1 uM by Kinome scan method relative to control
[21] = target: Macrophage colony-stimulating factor 1 receptor (Homo sapiens) (UniProt P07333); assay: Inhibition of CSF1R (unknown origin) assessed as remaining activity at 1 uM by Kinome scan method relative to control; outline: as §1
HepG2 [22] = assay: Induction of apoptosis in human HepG2 cells overexpressing MST2 assessed as early apoptosis cells at 3 uM by annexinV staining (Rvb =13.6 %); assay type: functional
[23] = target: Non-receptor tyrosine-protein kinase TYK2 (Homo sapiens, UniProt P29597); assay: Inhibition of TYK2 JH2 domain (unknown origin) assessed as remaining activity at 1 uM by Kinome scan method relative to control
HepG2 [24] = assay: Induction of apoptosis in human HepG2 cells assessed as viable cells at 3 uM by annexinV staining (Rvb =95.0 %); assay type: functional; settings: read-out: Activity
[25] = target: Tyrosine-protein kinase JAK3 (Homo sapiens) (UniProt P52333); assay: Inhibition of JAK3 JH1 domain (unknown origin) assessed as remaining activity at 1 uM by Kinome scan method relative to control
[26] = target: Serine/threonine-protein kinase 26 (Homo sapiens, UniProt Q9P289); assay: Binding affinity to MST4 (unknown origin) assessed as dissociation constant
[27] = target: Serine/threonine-protein kinase 3 (Homo sapiens, UniProt Q13188, Y101F)
[28] = target: MAP kinase-activated protein kinase 5 (Homo sapiens) (UniProt Q8IW41); assay: Inhibition of MAPKAPK5 (unknown origin) assessed as remaining activity at 1 uM by Kinome scan method relative to control
[29] = target: T1, Tyrosine-protein kinase JAK1; assay: Inhibition of JAK1 JH2 domain (unknown origin) assessed as remaining activity at 1 uM by Kinome scan method relative to control

T1 sequence (P23458 whole entry, the tested form may be a part): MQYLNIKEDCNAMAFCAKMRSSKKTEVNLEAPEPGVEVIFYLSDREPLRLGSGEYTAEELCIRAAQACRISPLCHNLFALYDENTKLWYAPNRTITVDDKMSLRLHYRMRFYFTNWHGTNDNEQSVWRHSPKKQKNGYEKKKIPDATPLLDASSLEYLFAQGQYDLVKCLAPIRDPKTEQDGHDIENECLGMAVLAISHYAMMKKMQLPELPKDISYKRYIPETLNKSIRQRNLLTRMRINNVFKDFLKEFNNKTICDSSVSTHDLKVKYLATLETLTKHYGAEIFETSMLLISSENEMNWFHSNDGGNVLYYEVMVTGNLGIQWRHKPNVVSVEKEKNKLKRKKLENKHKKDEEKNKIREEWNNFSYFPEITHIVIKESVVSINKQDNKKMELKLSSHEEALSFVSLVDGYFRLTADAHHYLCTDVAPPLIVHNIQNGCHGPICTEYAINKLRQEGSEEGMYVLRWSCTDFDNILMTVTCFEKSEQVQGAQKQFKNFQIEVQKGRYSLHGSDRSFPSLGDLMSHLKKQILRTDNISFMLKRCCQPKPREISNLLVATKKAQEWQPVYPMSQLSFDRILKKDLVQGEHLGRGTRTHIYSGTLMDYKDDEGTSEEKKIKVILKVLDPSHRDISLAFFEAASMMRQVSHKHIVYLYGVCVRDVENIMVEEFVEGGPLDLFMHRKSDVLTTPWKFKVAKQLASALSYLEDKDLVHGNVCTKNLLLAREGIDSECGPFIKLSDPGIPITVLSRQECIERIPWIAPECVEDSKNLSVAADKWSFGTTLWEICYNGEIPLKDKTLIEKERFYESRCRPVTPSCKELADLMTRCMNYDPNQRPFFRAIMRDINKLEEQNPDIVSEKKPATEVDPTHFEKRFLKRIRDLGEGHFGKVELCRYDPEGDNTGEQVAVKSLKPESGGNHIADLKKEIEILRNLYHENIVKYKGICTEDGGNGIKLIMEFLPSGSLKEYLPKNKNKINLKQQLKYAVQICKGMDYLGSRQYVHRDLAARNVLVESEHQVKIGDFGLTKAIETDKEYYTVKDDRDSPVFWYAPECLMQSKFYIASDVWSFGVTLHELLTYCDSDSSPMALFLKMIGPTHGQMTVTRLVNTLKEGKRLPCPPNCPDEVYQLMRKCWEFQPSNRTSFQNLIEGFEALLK
Serine/threonine-protein kinase OSR1 (Homo sapiens), sequence (O95747 2-527 limits assumed): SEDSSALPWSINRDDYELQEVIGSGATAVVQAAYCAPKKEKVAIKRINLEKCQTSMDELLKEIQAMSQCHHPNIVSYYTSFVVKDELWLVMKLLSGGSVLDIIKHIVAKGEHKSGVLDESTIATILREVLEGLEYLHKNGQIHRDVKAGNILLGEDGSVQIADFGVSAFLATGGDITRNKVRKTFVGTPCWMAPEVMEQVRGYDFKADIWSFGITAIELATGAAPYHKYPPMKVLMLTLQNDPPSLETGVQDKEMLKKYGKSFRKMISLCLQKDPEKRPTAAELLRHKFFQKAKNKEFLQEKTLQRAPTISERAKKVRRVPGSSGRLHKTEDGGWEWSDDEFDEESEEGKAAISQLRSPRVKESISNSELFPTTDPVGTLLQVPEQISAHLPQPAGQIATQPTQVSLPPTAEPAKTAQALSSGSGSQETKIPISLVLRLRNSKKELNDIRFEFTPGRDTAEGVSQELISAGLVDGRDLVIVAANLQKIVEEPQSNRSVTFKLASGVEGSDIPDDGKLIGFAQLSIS
MAP kinase-activated protein kinase 5 (Homo sapiens), sequence (Q8IW41 whole entry, the tested form may be a part): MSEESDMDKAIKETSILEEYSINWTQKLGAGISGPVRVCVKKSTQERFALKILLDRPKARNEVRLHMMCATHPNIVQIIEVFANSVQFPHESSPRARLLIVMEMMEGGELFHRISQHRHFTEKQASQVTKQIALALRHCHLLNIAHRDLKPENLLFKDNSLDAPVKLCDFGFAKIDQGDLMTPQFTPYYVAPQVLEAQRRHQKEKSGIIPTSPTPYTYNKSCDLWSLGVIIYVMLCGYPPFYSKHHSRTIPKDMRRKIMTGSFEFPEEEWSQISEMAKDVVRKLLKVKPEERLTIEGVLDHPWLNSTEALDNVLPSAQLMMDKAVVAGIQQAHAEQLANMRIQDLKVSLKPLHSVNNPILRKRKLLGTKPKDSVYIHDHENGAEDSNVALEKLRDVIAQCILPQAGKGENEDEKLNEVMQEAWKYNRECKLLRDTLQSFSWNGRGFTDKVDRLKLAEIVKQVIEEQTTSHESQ
Tyrosine-protein kinase Fgr (Homo sapiens), sequence (P09769 2-529 limits assumed): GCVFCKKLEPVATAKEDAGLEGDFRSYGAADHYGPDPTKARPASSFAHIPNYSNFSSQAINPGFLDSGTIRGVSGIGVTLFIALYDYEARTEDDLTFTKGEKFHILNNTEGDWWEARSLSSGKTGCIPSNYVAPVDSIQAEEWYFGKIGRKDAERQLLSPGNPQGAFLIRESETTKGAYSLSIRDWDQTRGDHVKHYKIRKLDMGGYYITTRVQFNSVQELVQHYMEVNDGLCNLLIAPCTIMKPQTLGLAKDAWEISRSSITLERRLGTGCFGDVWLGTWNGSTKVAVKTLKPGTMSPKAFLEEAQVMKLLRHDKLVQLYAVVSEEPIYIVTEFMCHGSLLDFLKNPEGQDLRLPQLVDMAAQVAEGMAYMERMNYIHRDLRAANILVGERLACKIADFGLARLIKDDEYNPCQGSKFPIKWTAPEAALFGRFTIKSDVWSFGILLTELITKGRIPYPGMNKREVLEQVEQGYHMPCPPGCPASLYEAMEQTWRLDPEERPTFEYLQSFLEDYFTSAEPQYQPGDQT
Serine/threonine-protein kinase 26, sequence (Q9P289 whole entry): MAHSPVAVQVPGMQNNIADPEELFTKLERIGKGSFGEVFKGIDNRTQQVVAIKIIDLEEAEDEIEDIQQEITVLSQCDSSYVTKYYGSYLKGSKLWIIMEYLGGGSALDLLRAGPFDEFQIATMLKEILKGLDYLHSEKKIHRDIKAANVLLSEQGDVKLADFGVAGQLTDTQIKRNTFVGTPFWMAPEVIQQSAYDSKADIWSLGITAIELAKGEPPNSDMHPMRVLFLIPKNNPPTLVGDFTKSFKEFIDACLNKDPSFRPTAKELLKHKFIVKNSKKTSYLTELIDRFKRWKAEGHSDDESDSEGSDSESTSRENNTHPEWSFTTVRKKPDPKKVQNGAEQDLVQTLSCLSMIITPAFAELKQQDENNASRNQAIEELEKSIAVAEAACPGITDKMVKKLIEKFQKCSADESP
Serine/threonine-protein kinase RIO3 (Homo sapiens), sequence (O14730 whole entry): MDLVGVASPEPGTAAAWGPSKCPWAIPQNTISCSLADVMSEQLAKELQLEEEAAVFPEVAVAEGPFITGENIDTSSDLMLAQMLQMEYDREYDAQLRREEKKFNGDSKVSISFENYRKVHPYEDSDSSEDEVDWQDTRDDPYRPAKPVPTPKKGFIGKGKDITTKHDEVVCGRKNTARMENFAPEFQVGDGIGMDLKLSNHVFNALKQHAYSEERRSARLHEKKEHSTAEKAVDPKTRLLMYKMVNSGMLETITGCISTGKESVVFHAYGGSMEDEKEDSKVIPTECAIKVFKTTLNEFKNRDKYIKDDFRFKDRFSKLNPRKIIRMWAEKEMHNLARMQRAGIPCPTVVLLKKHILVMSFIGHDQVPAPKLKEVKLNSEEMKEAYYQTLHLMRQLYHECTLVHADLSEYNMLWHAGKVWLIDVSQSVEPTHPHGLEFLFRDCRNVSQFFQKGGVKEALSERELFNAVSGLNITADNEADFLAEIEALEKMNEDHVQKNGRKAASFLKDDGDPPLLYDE
Serine/threonine-protein kinase tousled-like 2 (Homo sapiens), sequence (Q86UE8 whole entry, looked up): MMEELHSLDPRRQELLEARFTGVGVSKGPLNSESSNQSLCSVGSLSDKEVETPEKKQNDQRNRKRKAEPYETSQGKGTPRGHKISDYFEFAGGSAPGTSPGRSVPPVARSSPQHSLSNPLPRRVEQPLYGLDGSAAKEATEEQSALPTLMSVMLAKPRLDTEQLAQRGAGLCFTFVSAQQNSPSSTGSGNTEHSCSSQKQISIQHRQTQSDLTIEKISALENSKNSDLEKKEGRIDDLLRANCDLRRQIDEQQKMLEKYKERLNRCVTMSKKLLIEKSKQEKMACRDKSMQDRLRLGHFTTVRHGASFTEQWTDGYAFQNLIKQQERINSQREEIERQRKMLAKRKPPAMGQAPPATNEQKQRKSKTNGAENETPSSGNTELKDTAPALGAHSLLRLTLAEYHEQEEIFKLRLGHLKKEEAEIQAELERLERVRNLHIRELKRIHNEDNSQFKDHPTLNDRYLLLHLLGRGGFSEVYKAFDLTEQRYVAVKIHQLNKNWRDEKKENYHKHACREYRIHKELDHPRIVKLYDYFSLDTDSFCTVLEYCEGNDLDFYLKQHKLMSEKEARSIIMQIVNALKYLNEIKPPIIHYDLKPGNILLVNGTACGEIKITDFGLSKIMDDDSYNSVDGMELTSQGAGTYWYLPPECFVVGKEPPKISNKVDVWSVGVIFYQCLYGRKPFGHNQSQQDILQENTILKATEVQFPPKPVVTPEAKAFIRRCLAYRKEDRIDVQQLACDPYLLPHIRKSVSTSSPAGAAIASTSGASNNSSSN
Tyrosine-protein kinase TXK (Homo sapiens), sequence (P42681 whole entry): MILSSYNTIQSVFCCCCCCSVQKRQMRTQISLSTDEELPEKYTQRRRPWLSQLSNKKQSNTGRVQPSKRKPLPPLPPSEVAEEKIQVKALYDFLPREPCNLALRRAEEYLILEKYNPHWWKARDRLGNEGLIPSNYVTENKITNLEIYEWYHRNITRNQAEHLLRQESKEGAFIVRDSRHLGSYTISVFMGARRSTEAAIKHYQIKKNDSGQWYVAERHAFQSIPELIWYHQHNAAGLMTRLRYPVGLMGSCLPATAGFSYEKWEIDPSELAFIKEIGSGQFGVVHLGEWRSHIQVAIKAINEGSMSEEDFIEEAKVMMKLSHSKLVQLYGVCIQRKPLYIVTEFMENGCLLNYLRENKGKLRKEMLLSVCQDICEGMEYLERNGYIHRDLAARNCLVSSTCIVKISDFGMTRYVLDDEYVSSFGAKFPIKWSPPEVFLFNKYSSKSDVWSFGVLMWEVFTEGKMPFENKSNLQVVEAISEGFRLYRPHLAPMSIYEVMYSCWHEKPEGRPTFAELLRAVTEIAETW

In the case of `CN1C(=O)c2sccc2N(C)c2nc(Nc3ccc(S(N)(=O)=O)cc3)ncc21`, the Activity [1] is reported as 100%, the Activity [2] is reported as 81% and the Activity [3] is reported as 96%. The inhibition (Mus musculus [4]) was “Active”, the Activity [5] was 100% and the Activity (Mus musculus [6]) was “Active”. It also gave an Activity [7] of 100%, an Activity [8] of 90% and an Activity [9] of 95%. It also gave an Activity [10] of 15%, an Activity [11] of 97% and an Activity [12] of 79%. For the same compound, the Activity [13] was 100%, the Activity [14] was 86% and the Activity [15] was 56%. The Activity [16] was 94%, the Activity [17] was 94% and the Activity [18] was 80%. For the same compound, the Activity (Mus musculus [19]) was “Active”, the Activity [20] was 100% and the Activity [21] was 86%. It also gave an Activity (HepG2 [22]) of 5.12%, an Activity [23] of 71% and a viability at 3 µM (HepG2 [24]) of 95%. It also gave an Activity [25] of 73%, a Kd [26] of 16 nM and an IC50 [27] of 361 nM. It also gave an Activity [28] of 91% and an Activity [29] of 4.3%.
